Published values from different studies.
pKi: −log10 of the molar value.
Target: Delta-type opioid receptor (Oprd1, Rattus norvegicus, UniProt P33533)
Notes: cell membranes

The pKi of `Cc1cc(O)cc(C)c1C[C@H](N)C(=O)N1CCc2ccc(Cc3ccccc3N)cc2C1` is reported as 8.05 (ligand displacement; radioligand).
`Cc1cc(O)cc(C)c1C[C@H](C)C(=O)N[C@@H]1CCCCC[C@@H](C(N)=O)NC(=O)[C@H](Cc2ccccc2)NC(=O)[C@H](Cc2ccccc2)NC1=O` has a pKi of 7.73 (ligand displacement; radioligand).
For `Cc1cccc(Cc2ccc3c(c2)CN(C(=O)[C@@H](N)Cc2c(C)cc(O)cc2C)CC3)c1`, the pKi was 8.52 (ligand displacement; radioligand).
`N=C(N)NCCC[C@H]1NC(=O)[C@H](Cc2ccc(O)cc2)NC(=O)[C@H](CCCCN)NC(=O)[C@H](Cc2ccccc2)NC1=O` gave a pKi of 7.19 (ligand displacement; radioligand).
For `Cc1cc(O)cc(C)c1C[C@H](C)C(=O)N[C@@H]1C/C=C\CC[C@@H](C(N)=O)NC(=O)[C@H](Cc2ccccc2)NC(=O)[C@H](Cc2ccccc2)NC1=O`, the pKi was 8.12 (ligand displacement; radioligand).
`Cc1cccc(C)c1C[C@H](NC(=O)[C@@H](CCCNC(=N)N)NC(=O)[C@@H](N)Cc1c(C)cc(O)cc1C)C(=O)N[C@@H](CCCCN)C(N)=O` gave a pKi of 6.98 (ligand displacement; radioligand).
The Kb of `Cc1cc(O)cc(C)c1C[C@H](N)C(=O)N[C@@H]1CCN(S(C)(=O)=O)c2ccc(CN3CCc4ccccc4C3)cc21` is reported as 0.85 nM (GTPγS binding; antagonist).
The pKi of `Cc1cc(O)cc(C)c1C[C@H](N)C(=O)N[C@H](CCCNC(=N)N)C(=O)N[C@@H](Cc1c(C)cccc1C(C)C)C(=O)N[C@@H](CCCCN)C(N)=O` is reported as 7.11 (ligand displacement; radioligand).
`Cc1cc(O)cc(C)c1C[C@H](N)C(=O)N[C@@H]1CCN(C(=O)c2ccccc2)c2ccc(Cc3ccc4ccccc4c3)cc21` gave a Kb of 15 nM (GTPγS binding; antagonist).
The pKi of `Cc1cc(O)cc(C)c1C[C@H](N)C(=O)N1CCc2ccc(Cc3cccc(N)c3)cc2C1` is reported as 8.26 (ligand displacement; radioligand).
`Cc1cc(C)c(C[C@H](NC(=O)[C@@H](CCCNC(=N)N)NC(=O)[C@@H](N)Cc2c(C)cc(O)cc2C)C(=O)N[C@@H](CCCCN)C(N)=O)c(C)c1` has a pKi of 6.48 (ligand displacement; radioligand).
`NC(N)=Nc1ccc2[nH]c3c(c2c1)C[C@@]1(O)[C@H]2Cc4ccc(O)c5c4[C@@]1(CCN2CC1CC1)[C@H]3O5` gave a pKi of 8.54 (ligand displacement; radioligand).
`Cc1cc(O)cc(C)c1C[C@H](N)C(=O)N1CCc2ccc(Cc3cccc([N+](=O)[O-])c3)cc2C1` gave a pKi of 8.60 (ligand displacement; radioligand).
